# How the values were obtained:
# Assay type in all cases: ADME, organism-based
# [1] = Oral clearance in healthy white human with CYP2C8*1/*1 genotype at 2 mg, po; details: in vivo
# How it was run: (§1)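 Repaglinide was assayed by LC-MS/MS with diclofenac internal standard (LLOQ 0.098 µg/L). Noncompartmental analysis gave AUC by linear/log-linear trapezoidal rule extrapolated to infinity. Weight-adjusted oral clearance = dose/(AUC × body weight).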
# Homo sapiens [2] = test: Mean change in insulin concentration in healthy white human plasma with CYP2C8*1/*3 genotype at 2 mg, po up to 6 hrs; details: in vivo
# How it was run: (§2)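 Healthy Caucasians got a single 2 mg oral dose and were genotyped for CYP2C8*3 and SLCO1B1 521T>C. Plasma insulin was sampled from pre-dose to 6 h and measured by solid-phase enzyme-labelled chemiluminescent immunometric assay (calibration 2–300 mU/l). Mean change is the average of post-dose values minus baseline up to 6 h, summarised per genotype group.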
# Homo sapiens [3] = organism: Homo sapiens; test: Maximal change in blood glucose concentration in healthy human plasma with SLCO1B1 521CC genotype at 0.5 mg
# Homo sapiens [4] = test: Mean change in blood glucose concentration in healthy white human plasma SLCO1B1 521CC/CYP2C8*3/*3 combined genotype at 2 mg, po; details: in vivo
# How it was run: (§3)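 Venous blood glucose was read at each blood sampling time after a single oral 2 mg dose, with fasting up to 6 h. […] Maximal change is the largest change from baseline. Mean change is the average difference between values up to 6 h post-dose and baseline.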
# [5] = Oral clearance in healthy white human with CYP2C8*3/*3 genotype at 2 mg, po; details: in vivo; how it was run: as §1
# [6] = Tmax in healthy white human at 2 mg, po; details: in vivo
# [7] = Terminal half life in healthy white human at 2 mg, po; details: in vivo, read-out: beta t1/2 (converted)
# How it was run: (§4)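 Single oral 2 mg dose; plasma sampled pre-dose and from 0:15 to 24 h post-dose (15 samples). Repaglinide measured by LC-MS/MS with diclofenac internal standard; calibration 0.098–79.139 µg/L. Noncompartmental analysis; AUC by linear/log-linear trapezoidal rule extrapolated to infinity. Reported as mean with 95% CI for all subjects and for each CYP2C8*3 genotype group.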
# [8] = AUC (0 to infinity) in healthy white human with SLCO1B1 521TC/CYP2C8*1/*1 combined genotype at 2 mg, po; design: dose 2 mg, route oral, time infinity; details: plasma
# How it was run: (§5)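 Healthy Caucasians genotyped for CYP2C8*3 and SLCO1B1 521T>C were given a single oral 2 mg dose of repaglinide, and alcohol, caffeine and grapefruit were withheld. Plasma was sampled before dosing and at 15 times from 0.25 to 24 h. Drug was measured by LC-MS/MS against diclofenac internal standard, linear 0.098–79.139 µg/L. Noncompartmental analysis: Cmax taken as observed; AUC by linear/log-linear trapezoidal rule extrapolated to infinity.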
# Homo sapiens [9] = test: Mean change in blood glucose concentration in healthy white human plasma at 2 mg, po up to 6 hrs; details: in vivo
# How it was run: (§6)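 Single 2 mg oral dose in healthy Caucasian volunteers genotyped for CYP2C8*3, with SLCO1B1 521T>C also typed. […] Mean change is the average difference between values up to 6 h post-dose and baseline. Fasting lasted to 6 h. Mean with 95% CI or SD by genotype group.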
# [10] = Oral clearance in healthy white human with CYP2C8*1/*3 genotype at 2 mg, po; details: in vivo; how it was run: as §1
# [11] = AUC (0 to infinity) in healthy white human with SLCO1B1 521CC/CYP2C8*1/*3 combined genotype at 2 mg, po; design: dose 2 mg, time infinity, route oral; details: plasma; how it was run: as §5
# Homo sapiens [12] = test: Mean change in blood glucose concentration in healthy white human plasma SLCO1B1 521TT/CYP2C8*1/*1 combined genotype at 2 mg, po; details: in vivo; how it was run: as §6
# [13] = AUC (0 to infinity) in healthy white human with SLCO1B1 521TC/CYP2C8*3/*3 combined genotype at 2 mg, po; design: dose 2 mg, route oral, time infinity; details: plasma; how it was run: as §5
# [14] = AUC (0 to infinity) in healthy white human with CYP2C8*1/*1 genotype at 2 mg, po; design: dose 2 mg, time infinity, route oral; details: plasma; how it was run: as §5
# Homo sapiens [15] = test: Maximal change in insulin concentration in healthy white human plasma with CYP2C8*1/*3 genotype at 2 mg, po up to 6 hrs; details: in vivo
# How it was run: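 Plasma insulin was sampled up to 6 h after a single oral 2 mg dose, with subjects fasting. It was measured by solid-phase enzyme-labelled chemiluminescent immunometric assay, calibration range 2–300 mU/l. Maximal change is the largest change from the baseline concentration within 6 h.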
# [16] = Cmax in healthy white human with SLCO1B1 521TT/CYP2C8*1/*3 combined genotype at 2 mg, po; design: dose 2 mg, route oral; details: in vivo; how it was run: as §5
# Homo sapiens [17] = test: Mean change in blood glucose concentration in healthy white human plasma with CYP2C8*1/*3 genotype at 2 mg, po up to 6 hrs; details: in vivo; how it was run: as §6
# [18] = AUC (0 to infinity) in healthy white human with CYP2C8*1/*3 genotype at 2 mg, po; design: dose 2 mg, time infinity, route oral; details: plasma; how it was run: as §5
# Homo sapiens [19] = organism: Homo sapiens; test: Maximal change in blood glucose concentration in healthy human plasma with SLCO1B1 521TT genotype at 0.5 mg
# Homo sapiens [20] = test: Maximal change in blood glucose concentration in healthy white human plasma with CYP2C8*1/*3 genotype at 2 mg, po up to 6 hrs; details: in vivo; how it was run: as §3
# [21] = AUC (0 to infinity) in healthy white human with SLCO1B1 521TT/CYP2C8*1/*3 combined genotype at 2 mg, po; design: dose 2 mg, route oral, time infinity; details: plasma; how it was run: as §5
# [22] = Cmax in healthy white human with SLCO1B1 521TC/CYP2C8*3/*3 combined genotype at 2 mg, po; design: dose 2 mg, route oral; details: in vivo; how it was run: as §5
# Homo sapiens [23] = test: Maximal change in blood glucose concentration in healthy white human plasma with CYP2C8*3/*3 genotype at 2 mg, po up to 6 hrs; details: in vivo; how it was run: as §3
# [24] = Terminal half life in healthy white human with CYP2C8*1/*3 genotype at 2 mg, po; details: in vivo, read-out: beta t1/2 (converted); how it was run: as §4
# [25] = Cmax in healthy white human with SLCO1B1 521TT/CYP2C8*1/*1 combined genotype at 2 mg, po; design: dose 2 mg, route oral; details: in vivo; how it was run: as §5
# [26] = Tmax in healthy white human with CYP2C8*3/*3 genotype at 2 mg, po; details: in vivo
# Homo sapiens [27] = test: Mean change in blood glucose concentration in healthy white human plasma SLCO1B1 521TC/CYP2C8*3/*3 combined genotype at 2 mg, po; details: in vivo; how it was run: as §6
# Homo sapiens [28] = test: Mean change in blood glucose concentration in healthy white human plasma with CYP2C8*3/*3 genotype at 2 mg, po up to 6 hrs; details: in vivo; how it was run: as §6
# [29] = Oral bioavailability in human; details: in vivo
# [30] = Cmax in healthy white human with CYP2C8*3/*3 genotype at 2 mg, po; design: dose 2 mg, route oral; details: in vivo; how it was run: as §5
# [31] = AUC (0 to infinity) in healthy white human with CYP2C8*3/*3 genotype at 2 mg, po; design: dose 2 mg, route oral, time infinity; details: plasma; how it was run: as §5
# Homo sapiens [32] = test: Maximal change in blood glucose concentration in healthy white human plasma with CYP2C8*1/*1 genotype at 2 mg, po up to 6 hrs; details: in vivo; how it was run: as §3
# Homo sapiens [33] = test: Mean change in blood glucose concentration in healthy white human plasma SLCO1B1 521TT/CYP2C8*1/*3 combined genotype at 2 mg, po; details: in vivo; how it was run: as §6
# [34] = Terminal half life in healthy white human with CYP2C8*1/*1 genotype at 2 mg, po; details: in vivo, read-out: beta t1/2 (converted); how it was run: as §4
# [35] = Cmax in healthy white human at 2 mg, po; design: dose 2 mg, route oral; details: in vivo; how it was run: as §5
# Homo sapiens [36] = test: Mean change in insulin concentration in healthy white human plasma with SLCO1B1 521TT/CYP2C8*1/*1 combined genotype at 2 mg, po; details: in vivo; how it was run: as §2
structure (smiles),measurement,setting,value
CCOc1cc(CC(=O)N[C@@H](CC(C)C)c2ccccc2N2CCCCC2)ccc1C(=O)O [REPAGLINIDE],CL/F,[1],7.5 mL/min/kg
same,Activity,Homo sapiens [2],5.2 mU/L
same,Activity,Homo sapiens [3],2.3 mM
same,Activity,Homo sapiens [4],-0.8 mM
same,CL/F,[5],8 mL/min/kg
same,Tmax,[6],0.8 h
same,half-life,[7],1.3 h
same,AUC(0-inf),[8],146 ng·h/mL
same,Activity,Homo sapiens [9],-0.53 mM
same,CL/F,[10],7.67 mL/min/kg
same,AUC(0-inf),[11],18.2 ng·h/mL
same,Activity,Homo sapiens [12],-0.4 mM
same,AUC(0-inf),[13],23.4 ng·h/mL
same,AUC(0-inf),[14],106 ng·h/mL
same,Activity,Homo sapiens [15],17.3 mU/L
same,Cmax,[16],57 ng/mL
same,Activity,Homo sapiens [17],-0.65 mM
same,AUC(0-inf),[18],97.2 ng·h/mL
same,Activity,Homo sapiens [19],1.9 mM
same,Activity,Homo sapiens [20],-1.83 mM
same,AUC(0-inf),[21],117 ng·h/mL
same,Cmax,[22],15.3 ng/mL
same,Activity,Homo sapiens [23],-1.48 mM
same,half-life,[24],1.3 h
same,Cmax,[25],52.5 ng/mL
same,Tmax,[26],0.9 h
same,Activity,Homo sapiens [27],-0.2 mM
same,Activity,Homo sapiens [28],-0.5 mM
same,bioavailability,[29],60%
same,Cmax,[30],38.5 ng/mL
same,AUC(0-inf),[31],72.4 ng·h/mL
same,Activity,Homo sapiens [32],-1.62 mM
same,Activity,Homo sapiens [33],-0.5 mM
same,half-life,[34],1.2 h
same,Cmax,[35],52.8 ng/mL
same,Activity,Homo sapiens [36],7.1 mU/l

# From ChEMBL document CHEMBL3526119, “Effect of the CYP2C8 genotype on the pharmacokinetics and pharmacodynamics of repaglinide” (Drug Metab Dispos, 2011)
